Assay results published in ChEMBL document CHEMBL2150880, “Discovery and characterization of small molecule inhibitors of the BET family bromodomains” (J Med Chem, 2011).
Activity calls are given as the source filed them. The rule behind the calls is not given here.

Columns and labels:
HepG2 [1] = test: Induction of human LDL-R gene expression in stably transfected human HepG2 cells coexpressing luciferase reporter gene at 0.001 to 10 uM after 18 hrs by luminescence assay; format: functional, cell-based
How it was run: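 Selectivity counter-screen run in parallel under the same conditions as the ApoA1 reporter: HepG2 cells stably carrying an LDL-receptor promoter–luciferase reporter, 18 h with or without compound in 0.5% DMSO, then Bright Glo luminescence read after 10 min.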

HepG2 [2] = test: Induction of human ApoA1 gene expression in stably transfected human HepG2 cells coexpressing luciferase reporter gene at 0.001 to 10 uM after 18 hrs by luminescence assay; format: functional, cell-based
How it was run: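 HepG2 cells stably carrying an ApoA1 promoter–luciferase reporter were incubated 18 h with or without freshly diluted compound in 0.5% DMSO. Bright Glo reagent was then added, and luminescence was read after 10 min with substrate.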

HepG2 [3] = test: Induction of human ApoA1 protein synthesis in human HepG2 cells assessed as neosynthesised radiolabeled protein secretion after 6 hrs by SDS PAGE analysis in presence of [35S]methionine; format: functional, cell-based
How it was run: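 Confluent HepG2 cells were exposed to compound for 48 h in BME with 1% FCS. Compound was re-added in Met/Cys-depleted RPMI-1640 containing 35S-methionine for 6 h at 37 °C. Secreted labelled proteins were separated on 5–12% SDS-PAGE, and ApoA1 was quantified by phosphorimaging.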

HepG2 [4] = test: Induction of human ApoA1 gene expression in stably transfected human HepG2 cells coexpressing luciferase reporter gene after 18 hrs by luminescence assay; format: functional, cell-based
HepG2 [5] = test: Induction of human ApoA1 gene expression in stably transfected human HepG2 cells coexpressing luciferase reporter gene after 18 hrs by luminescence assay relative to control; format: functional
[6] = target: T1, ATPase family AAA domain-containing protein 2 (Homo sapiens, UniProt Q6PL18); test: Binding affinity to ATAD2 by isothermal titration calorimetric analysis
T1 sequence (Q6PL18 whole entry): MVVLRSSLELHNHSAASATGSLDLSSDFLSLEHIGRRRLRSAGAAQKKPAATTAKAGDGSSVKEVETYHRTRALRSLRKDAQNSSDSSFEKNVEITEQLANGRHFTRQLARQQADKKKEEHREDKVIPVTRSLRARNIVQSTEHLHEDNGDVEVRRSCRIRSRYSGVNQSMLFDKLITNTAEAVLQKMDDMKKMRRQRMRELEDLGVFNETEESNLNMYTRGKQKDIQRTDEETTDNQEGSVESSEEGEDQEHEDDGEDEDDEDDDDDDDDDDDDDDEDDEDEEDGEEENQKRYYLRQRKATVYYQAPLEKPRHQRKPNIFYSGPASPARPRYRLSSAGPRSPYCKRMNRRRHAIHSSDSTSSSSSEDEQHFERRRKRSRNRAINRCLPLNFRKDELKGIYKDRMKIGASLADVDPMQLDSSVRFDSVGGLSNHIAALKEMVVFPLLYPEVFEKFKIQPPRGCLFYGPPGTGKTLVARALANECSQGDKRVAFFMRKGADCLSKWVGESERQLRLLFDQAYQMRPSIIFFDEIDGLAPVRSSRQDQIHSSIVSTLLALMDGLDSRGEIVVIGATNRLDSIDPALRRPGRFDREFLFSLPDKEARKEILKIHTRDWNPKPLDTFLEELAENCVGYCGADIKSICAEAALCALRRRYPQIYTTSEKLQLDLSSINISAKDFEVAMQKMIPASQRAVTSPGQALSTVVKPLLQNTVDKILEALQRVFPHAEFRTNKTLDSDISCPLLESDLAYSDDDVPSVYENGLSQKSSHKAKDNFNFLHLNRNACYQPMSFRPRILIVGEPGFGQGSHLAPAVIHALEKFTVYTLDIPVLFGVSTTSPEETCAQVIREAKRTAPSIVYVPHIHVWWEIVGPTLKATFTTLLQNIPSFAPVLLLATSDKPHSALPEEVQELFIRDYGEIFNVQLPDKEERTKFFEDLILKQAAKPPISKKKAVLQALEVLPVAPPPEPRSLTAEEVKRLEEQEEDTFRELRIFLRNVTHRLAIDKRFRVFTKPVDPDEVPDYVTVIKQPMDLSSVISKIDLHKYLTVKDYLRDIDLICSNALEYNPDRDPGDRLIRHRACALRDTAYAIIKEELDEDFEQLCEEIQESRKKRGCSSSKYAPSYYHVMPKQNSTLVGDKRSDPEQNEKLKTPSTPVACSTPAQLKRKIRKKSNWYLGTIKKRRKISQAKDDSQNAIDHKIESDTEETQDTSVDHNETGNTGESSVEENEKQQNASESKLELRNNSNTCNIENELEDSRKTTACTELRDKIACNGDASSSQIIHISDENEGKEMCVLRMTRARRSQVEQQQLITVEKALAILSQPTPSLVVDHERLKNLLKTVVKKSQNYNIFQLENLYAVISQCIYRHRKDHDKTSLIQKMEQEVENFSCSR

HepG2 [7] = test: Induction of human ApoA1 gene expression in stably transfected human HepG2 cells coexpressing luciferase reporter gene at 1 uM after 18 hrs by luminescence assay relative to control; format: functional
CREB-binding protein = CREB-binding protein (Homo sapiens, UniProt Q92793); test: Binding affinity to CREBBP by isothermal titration calorimetric analysis
Sequence of CREB-binding protein (Q92793 whole entry): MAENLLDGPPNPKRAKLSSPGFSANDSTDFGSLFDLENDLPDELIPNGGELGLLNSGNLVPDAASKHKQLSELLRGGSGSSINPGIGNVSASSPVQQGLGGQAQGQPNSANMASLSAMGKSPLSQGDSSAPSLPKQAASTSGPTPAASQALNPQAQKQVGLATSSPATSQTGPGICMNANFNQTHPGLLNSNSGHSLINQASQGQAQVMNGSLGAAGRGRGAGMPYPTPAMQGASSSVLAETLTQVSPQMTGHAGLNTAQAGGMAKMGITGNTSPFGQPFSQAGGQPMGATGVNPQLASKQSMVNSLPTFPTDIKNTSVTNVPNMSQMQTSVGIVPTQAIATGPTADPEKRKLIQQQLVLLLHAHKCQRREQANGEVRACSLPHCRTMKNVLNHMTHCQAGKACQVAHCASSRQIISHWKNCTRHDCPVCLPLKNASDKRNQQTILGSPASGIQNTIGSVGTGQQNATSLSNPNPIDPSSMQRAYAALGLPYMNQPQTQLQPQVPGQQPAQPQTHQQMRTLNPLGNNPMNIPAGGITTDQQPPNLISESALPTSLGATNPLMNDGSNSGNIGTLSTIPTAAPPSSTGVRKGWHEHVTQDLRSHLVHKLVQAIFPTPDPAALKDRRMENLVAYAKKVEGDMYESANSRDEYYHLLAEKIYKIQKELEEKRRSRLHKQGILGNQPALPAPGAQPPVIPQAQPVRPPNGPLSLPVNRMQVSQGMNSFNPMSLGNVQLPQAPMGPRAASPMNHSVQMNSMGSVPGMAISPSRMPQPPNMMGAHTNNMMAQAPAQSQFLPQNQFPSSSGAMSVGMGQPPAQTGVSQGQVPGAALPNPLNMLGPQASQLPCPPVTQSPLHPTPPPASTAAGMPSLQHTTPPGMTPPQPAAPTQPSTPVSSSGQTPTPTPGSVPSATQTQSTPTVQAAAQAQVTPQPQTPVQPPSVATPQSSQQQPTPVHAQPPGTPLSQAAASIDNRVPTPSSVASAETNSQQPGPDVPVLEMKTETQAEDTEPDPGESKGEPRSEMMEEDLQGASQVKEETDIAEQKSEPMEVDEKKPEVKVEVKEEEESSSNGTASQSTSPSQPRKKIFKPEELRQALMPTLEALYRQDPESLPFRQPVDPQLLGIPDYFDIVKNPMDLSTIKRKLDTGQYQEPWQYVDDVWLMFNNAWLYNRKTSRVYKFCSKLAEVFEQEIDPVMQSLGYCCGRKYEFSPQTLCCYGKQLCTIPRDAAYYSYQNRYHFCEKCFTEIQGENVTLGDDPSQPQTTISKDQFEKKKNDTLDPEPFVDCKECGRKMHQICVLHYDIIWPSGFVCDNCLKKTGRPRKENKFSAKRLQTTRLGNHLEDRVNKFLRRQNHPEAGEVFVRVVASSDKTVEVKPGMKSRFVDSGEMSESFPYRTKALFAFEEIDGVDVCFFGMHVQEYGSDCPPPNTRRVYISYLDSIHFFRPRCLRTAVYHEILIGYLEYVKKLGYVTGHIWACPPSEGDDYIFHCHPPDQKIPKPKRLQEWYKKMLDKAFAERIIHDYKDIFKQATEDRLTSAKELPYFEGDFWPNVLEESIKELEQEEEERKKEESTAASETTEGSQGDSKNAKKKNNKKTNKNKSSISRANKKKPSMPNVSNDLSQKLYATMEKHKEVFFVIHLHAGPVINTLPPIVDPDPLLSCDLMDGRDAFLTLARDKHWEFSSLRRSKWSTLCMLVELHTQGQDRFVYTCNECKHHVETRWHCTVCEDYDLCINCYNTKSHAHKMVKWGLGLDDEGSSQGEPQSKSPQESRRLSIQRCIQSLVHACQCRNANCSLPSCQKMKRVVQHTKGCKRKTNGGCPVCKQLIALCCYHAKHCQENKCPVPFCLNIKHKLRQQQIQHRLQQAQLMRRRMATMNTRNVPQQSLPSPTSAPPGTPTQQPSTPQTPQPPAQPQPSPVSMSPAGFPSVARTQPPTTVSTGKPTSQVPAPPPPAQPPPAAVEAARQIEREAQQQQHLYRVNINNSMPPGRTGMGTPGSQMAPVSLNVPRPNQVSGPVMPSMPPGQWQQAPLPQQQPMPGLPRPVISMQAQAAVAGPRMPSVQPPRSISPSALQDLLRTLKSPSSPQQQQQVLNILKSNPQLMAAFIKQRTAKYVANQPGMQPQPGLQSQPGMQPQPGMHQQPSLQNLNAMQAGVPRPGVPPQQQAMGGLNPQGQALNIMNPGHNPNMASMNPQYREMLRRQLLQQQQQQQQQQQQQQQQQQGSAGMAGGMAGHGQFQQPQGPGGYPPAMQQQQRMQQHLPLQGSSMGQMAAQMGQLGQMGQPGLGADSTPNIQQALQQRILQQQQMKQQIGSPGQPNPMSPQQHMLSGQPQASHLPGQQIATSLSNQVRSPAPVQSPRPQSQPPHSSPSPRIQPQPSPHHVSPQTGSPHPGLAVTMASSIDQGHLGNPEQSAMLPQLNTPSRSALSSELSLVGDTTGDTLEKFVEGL

| SMILES | Activity (HepG2 [1]) | Activity (HepG2 [2]) | Activity (HepG2 [3]) | Activity (HepG2 [4]) | fold change (FC) (HepG2 [5]) | Kd [6] | fold change (FC) (HepG2 [7]) | EC50 (HepG2 [4]; HepG2, 18 h) | Kd (CREB-binding protein) |
| --- | --- | --- | --- | --- | --- | --- | --- | --- | --- |
| CCNC(=O)C[C@H]1N=C(c2ccc(Cl)cc2)c2cc(OC)ccc2-n2c(C)nnc21 | inactive | inactive | – | – | – | – | – | – | – |
| CCNC(=O)C[C@@H]1N=C(c2ccc(Cl)cc2)c2cc(OC)ccc2-n2c(C)nnc21 | inactive | – | Active | Dose-dependent effect | – | – | – | – | – |
| Cc1nnc2n1-c1ccccc1C(c1ccccc1)=NC2NC(=O)OCc1ccccc1 (configuration not stated) | inactive | – | – | Dose-dependent effect | 4.5 | > 50 µM | 3 | 440 nM | > 50 µM |
